Assay results published in ChEMBL document CHEMBL3232882, “N-Acyl-phosphoramidates as potential novel form of gemcitabine prodrugs” (Bioorg Med Chem, 2014).
Active and inactive are the calls of the source. No cut-off for these calls is given here.

Columns and labels:
[1] = Inhibition of Escherichia coli DNA polymerase 1 with 3' to 5'-exonucleolytic activity using dCTP as substrate assessed as single base extension reaction after 2 hrs
Summary of the method: (§1)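 Compound (0.4–2.0 mM; 1- to 5-fold over dCTP) added together with 0.4 mM dCTP in 0.05 M Tris-HCl pH 8.0, 5 mM MgCl2, 1 mM DTT, 2 h at 37 °C. The n+1 product was quantified after 20% PAGE/7 M urea and autoradiography; EC50 is the concentration giving 50% inhibition.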

[2] = molecular target: T1, DNA polymerase alpha catalytic subunit (Homo sapiens, UniProt P09884); experiment: Inhibition of human DNA polymerase alpha using dCTP as substrate assessed as single base extension reaction after 2 hrs
T1 sequence (P09884 whole entry): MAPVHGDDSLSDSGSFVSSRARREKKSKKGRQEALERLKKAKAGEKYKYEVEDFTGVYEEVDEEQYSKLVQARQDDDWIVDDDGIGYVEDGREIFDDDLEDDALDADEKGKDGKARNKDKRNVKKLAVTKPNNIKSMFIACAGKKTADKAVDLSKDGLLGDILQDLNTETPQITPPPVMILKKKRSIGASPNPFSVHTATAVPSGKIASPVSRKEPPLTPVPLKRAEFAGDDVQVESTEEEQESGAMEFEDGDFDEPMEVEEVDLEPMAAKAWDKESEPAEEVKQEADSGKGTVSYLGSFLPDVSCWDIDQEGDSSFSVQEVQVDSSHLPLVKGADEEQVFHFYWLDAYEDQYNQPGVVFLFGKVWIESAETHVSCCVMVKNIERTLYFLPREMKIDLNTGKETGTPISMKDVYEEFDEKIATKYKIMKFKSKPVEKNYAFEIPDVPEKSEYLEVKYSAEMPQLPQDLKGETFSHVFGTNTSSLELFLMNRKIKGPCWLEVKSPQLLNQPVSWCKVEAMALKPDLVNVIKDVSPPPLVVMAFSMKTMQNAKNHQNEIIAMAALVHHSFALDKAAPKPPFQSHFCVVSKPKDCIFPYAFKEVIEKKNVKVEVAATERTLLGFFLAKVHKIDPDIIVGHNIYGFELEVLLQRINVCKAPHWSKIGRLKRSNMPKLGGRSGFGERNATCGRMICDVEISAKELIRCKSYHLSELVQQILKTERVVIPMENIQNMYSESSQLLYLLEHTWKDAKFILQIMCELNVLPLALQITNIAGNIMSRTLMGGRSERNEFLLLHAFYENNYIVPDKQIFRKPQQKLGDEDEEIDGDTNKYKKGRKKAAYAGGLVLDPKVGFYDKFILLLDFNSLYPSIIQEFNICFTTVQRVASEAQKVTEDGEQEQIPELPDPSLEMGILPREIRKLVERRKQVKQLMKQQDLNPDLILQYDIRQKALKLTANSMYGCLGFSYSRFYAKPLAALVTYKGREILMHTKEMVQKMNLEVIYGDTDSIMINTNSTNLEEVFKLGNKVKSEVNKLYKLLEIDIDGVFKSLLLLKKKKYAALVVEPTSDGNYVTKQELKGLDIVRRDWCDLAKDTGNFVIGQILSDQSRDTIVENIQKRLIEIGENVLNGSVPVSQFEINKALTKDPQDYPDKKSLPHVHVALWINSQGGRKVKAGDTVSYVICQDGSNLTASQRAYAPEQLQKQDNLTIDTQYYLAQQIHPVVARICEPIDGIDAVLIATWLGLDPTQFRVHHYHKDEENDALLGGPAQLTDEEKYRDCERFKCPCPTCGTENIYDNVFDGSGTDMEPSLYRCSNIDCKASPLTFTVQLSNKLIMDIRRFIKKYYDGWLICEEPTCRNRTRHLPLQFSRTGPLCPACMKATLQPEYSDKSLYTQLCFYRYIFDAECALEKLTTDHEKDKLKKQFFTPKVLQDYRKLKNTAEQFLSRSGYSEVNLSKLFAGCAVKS

[3] = molecular target: T2, HINT1 (adenosine 5'-monophosphoramidase) (Homo sapiens, UniProt P49773); experiment: Stability in human HeLa cell lysate assessed as HINT-1-mediated phosphoramidase activity by measuring compound remaining at 1 mM after 22 hrs by RP-HPLC analysis relative to control; format: ADME, cell-based; conditions: read-out: Stability
T2 sequence (P49773 whole entry): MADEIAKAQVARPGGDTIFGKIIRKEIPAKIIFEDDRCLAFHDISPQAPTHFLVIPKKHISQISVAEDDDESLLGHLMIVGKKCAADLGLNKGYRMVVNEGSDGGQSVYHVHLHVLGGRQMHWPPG
Summary of the method: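 HeLa lysate from confluent cells, sonicated in PBS with protease inhibitors. Substrate 1 mM in 20 mM Na-HEPES pH 7.2, 0.5 mM MgCl2, 22 h at 37 °C. Ice-quenched, heat-denatured, centrifuged. C18 RP-HPLC (acetonitrile 0–8% in 0.1 M TEAB pH 7.4) at 260 nm; intact substrate quantified by peak integration; mean ± SE of at least duplicate.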

[4] = Inhibition of Escherichia coli DNA polymerase 1 without 3' to 5'-exonucleolytic activity using dCTP as substrate assessed as single base extension reaction after 2 hrs; summary of the method: as §1
[5] = molecular target: Adenosine 5'-monophosphoramidase HINT1 (Oryctolagus cuniculus, UniProt P80912); experiment: Stability assessed as rabbit recombinant HINT1-mediated compound hydrolysis at 1 mM after 22 hrs by RP-HPLC analysis; format: ADME; conditions: 1000 µM
Sequence of Adenosine 5'-monophosphoramidase HINT1 (P80912 whole entry): as the sequence (P49773 whole entry) above, with R37Q, V65A, D69A, N91K, H122N counted along it
Summary of the method: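 Recombinant Hint-1 was expressed from pSGA02-HINT in E. coli BL21, purified on AMP-agarose, and dialysed into 20 mM Tris pH 7.5/150 mM NaCl. Substrate 1 mM in 20 mM Na-HEPES pH 7.2, 0.5 mM MgCl2 with rHint-1, 22 h at 37 °C. Analysed by C18 RP-HPLC at 260 nm via peak integration; mean ± SE of at least duplicate.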

HeLa [6] = experiment: Cytotoxicity against human HeLa cells assessed as reduction of cell survival after 96 hrs by MTT assay; format: functional, cell-based
Summary of the method: (§2)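 HeLa seeded at 7×10^3 and CFPAC at 10^4 per well in RPMI 1640 with 10% FCS under 5% CO2. After 24 h, exposure to compounds (aqueous 100 mM stock; final 1 mM to 1×10^-6 mM) for 72 or 96 h. MTT 2 h, formazan dissolved in 20% SDS/50% DMF pH 4.7, A570/650. Untreated cells = 100%; IC50 from dose-response curves, 2 independent experiments in triplicate.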

CFPAC-1 [7] = experiment: Cytotoxicity against human CFPAC-1 cells assessed as reduction of cell survival after 96 hrs by MTT assay; format: functional, cell-based; conditions: CFPAC-1, 96 h; summary of the method: as §2
[8] = molecular target: T2, HINT1 (adenosine 5'-monophosphoramidase); experiment: Stability in human K562 cell lysate assessed as HINT-1-mediated phosphoramidase activity by measuring compound remaining at 1 mM after 22 hrs by RP-HPLC analysis relative to control; format: ADME, cell-based; conditions: read-out: Stability
Summary of the method: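 K562 lysate from confluent cells, scraped and sonicated in PBS with protease inhibitors. Substrate 1 mM in 20 mM Na-HEPES pH 7.2, 0.5 mM MgCl2, with lysate protein, 22 h at 37 °C. Quenched on ice, heat-denatured, centrifuged. Supernatant analysed by C18 RP-HPLC (0–8% acetonitrile in 0.1 M TEAB pH 7.4, 20 min) at 260 nm. Peaks integrated; products identified by co-injection; mean ± SE, at least duplicate.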

Thermococcus sp. 9oN-7 [9] = experiment: Inhibition of Thermococcus sp. 9oN-7 therminator DNA polymerase assessed as single base extended product level after 1 hr by single base extension reaction based electrophoresis method; design: concentration or dose not given beside the values
HUVEC = experiment: Cytotoxicity against HUVEC assessed as cell after 48 hrs by MTT assay; format: cell-based; conditions: Homo sapiens
Summary of the method: (§3)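 HUVEC (from fresh umbilical cords, gelatin-coated dishes, RPMI 1640 with 20% FBS, heparin, ECGF) and K562 (RPMI 1640, 10% FCS) were seeded at 7×10^3 per well. After 24 h, exposure for 48 h to compounds from 100 mM aqueous stock, final 1 mM down to 1×10^-6 mM. MTT read at 570/650 nm; untreated = 100%; IC50 from dose-response curves, mean of 2 experiments in triplicate.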

Thermococcus sp. 9oN-7 [10] = experiment: Activity of Thermococcus sp. 9oN-7 therminator DNA polymerase after 2 hrs by single base extension reaction based electrophoresis method
Escherichia coli [11] = experiment: Activity of Escherichia coli DNA polymerase 1 with 3' to 5'-exonucleolytic activity after 2 hrs by single base extension reaction based electrophoresis method
Summary of the method: (§4)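 Test compound with KF+ or KF- (1U) in 0.05 M Tris-HCl pH 8.0, 5 mM MgCl2, 1 mM DTT, 2 h at 37 °C, then heat-denatured. Read-out was 20% PAGE/7 M urea, autoradiography and quantitation of n+1 product; dCTP reaction served as control.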

Escherichia coli [12] = experiment: Activity of Escherichia coli DNA polymerase 1 without 3' to 5'-exonucleolytic activity after 2 hrs by single base extension reaction based electrophoresis method; summary of the method: as §4
CFPAC-1 [13] = experiment: Cytotoxicity against human CFPAC-1 cells assessed as reduction of cell survival after 72 hrs by MTT assay; format: functional, cell-based; conditions: CFPAC-1, 72 h; summary of the method: as §2
HeLa [14] = experiment: Cytotoxicity against human HeLa cells assessed as reduction of cell survival after 72 hrs by MTT assay; format: functional, cell-based; summary of the method: as §2
K562 = experiment: Cytotoxicity against human K562 cells assessed as reduction of cell survival after 48 hrs by MTT assay; format: functional, cell-based; conditions: K562, 48 h; summary of the method: as §3

CC(=O)N1CCC[C@H]1C(=O)NP(=O)(S)OC[C@H]1O[C@@H](n2ccc(N)nc2=O)C(F)(F)[C@@H]1O (stereo not given in full)
EC50 [1]: > 2000 µM
EC50 [2]: > 500 µM
remaining at 22 h, 1000 µM [3]: 100%
EC50 [4]: > 2000 µM
Stability [5]: Stable
IC50 (HeLa [6]): 450 µM
IC50 (CFPAC-1 [7]): 310 µM
remaining at 22 h, 1000 µM [8]: 85.3%
Activity (Thermococcus sp. 9oN-7 [9]): 100%
IC50 (HUVEC): 800 µM
Activity (Thermococcus sp. 9oN-7 [10]): inactive
Activity (Escherichia coli [11]): inactive
Activity (Escherichia coli [12]): inactive
IC50 (CFPAC-1 [13]): 350 µM
IC50 (HeLa [14]): 500 µM
IC50 (K562): > 1000 µM

Nc1ccn([C@@H]2O[C@H](COP(=O)(S)NC(=O)c3ccccc3)[C@@H](O)C2(F)F)c(=O)n1 (stereo not given in full)
EC50 [1]: 1030 µM
EC50 [2]: 350 µM
remaining at 22 h, 1000 µM [3]: 100%
EC50 [4]: 990 µM
Stability [5]: Stable
IC50 (HeLa [6]): 650 µM
IC50 (CFPAC-1 [7]): 315 µM
remaining at 22 h, 1000 µM [8]: 91.5%
Activity (Thermococcus sp. 9oN-7 [9]): 100%
IC50 (HUVEC): > 1000 µM
Activity (Thermococcus sp. 9oN-7 [10]): inactive
Activity (Escherichia coli [11]): inactive
Activity (Escherichia coli [12]): inactive
IC50 (CFPAC-1 [13]): 425 µM
IC50 (HeLa [14]): 900 µM
IC50 (K562): 800 µM

CC(=O)N[C@@H](Cc1ccccc1)C(=O)NP(=O)(O)OC[C@H]1O[C@@H](n2ccc(N)nc2=O)C(F)(F)[C@@H]1O
EC50 [1]: > 2000 µM
EC50 [2]: > 500 µM
remaining at 22 h, 1000 µM [3]: 71%
EC50 [4]: > 2000 µM
Stability [5]: Stable
IC50 (HeLa [6]): 45 µM
IC50 (CFPAC-1 [7]): 0.45 µM
remaining at 22 h, 1000 µM [8]: 45.9%
Activity (Thermococcus sp. 9oN-7 [9]): 100%
IC50 (HUVEC): 200 µM
Activity (Thermococcus sp. 9oN-7 [10]): inactive
Activity (Escherichia coli [11]): inactive
Activity (Escherichia coli [12]): inactive
IC50 (CFPAC-1 [13]): 0.42 µM
IC50 (HeLa [14]): > 1000 µM
IC50 (K562): 80 µM

Nc1ncnc2c1ncn2[C@H]1C[C@H](O)[C@@H](COP(=O)(O)NC(=O)c2cccnc2)O1
EC50 [1]: 540 µM
EC50 [4]: 490 µM
